In ChEMBL document CHEMBL1777776, “Identification of 2-mercaptohexanoic acids as dual inhibitors of 5-lipoxygenase and microsomal prostaglandin E₂ synthase-1” (Bioorg Med Chem, 2011):
The source made the active and inactive calls. No cut-off for these calls is given here.

What was measured:
[1] = molecular target: T1, Polyunsaturated fatty acid 5-lipoxygenase (Homo sapiens, UniProt P09917); assay: Inhibition of human recombinant 5-lipoxygenase expressed in Escherichia coli BL21 assessed as enzyme product formation using arachidonic acid as substrate after 10 mins by RP-HPLC analysis
T1 sequence (P09917 whole entry): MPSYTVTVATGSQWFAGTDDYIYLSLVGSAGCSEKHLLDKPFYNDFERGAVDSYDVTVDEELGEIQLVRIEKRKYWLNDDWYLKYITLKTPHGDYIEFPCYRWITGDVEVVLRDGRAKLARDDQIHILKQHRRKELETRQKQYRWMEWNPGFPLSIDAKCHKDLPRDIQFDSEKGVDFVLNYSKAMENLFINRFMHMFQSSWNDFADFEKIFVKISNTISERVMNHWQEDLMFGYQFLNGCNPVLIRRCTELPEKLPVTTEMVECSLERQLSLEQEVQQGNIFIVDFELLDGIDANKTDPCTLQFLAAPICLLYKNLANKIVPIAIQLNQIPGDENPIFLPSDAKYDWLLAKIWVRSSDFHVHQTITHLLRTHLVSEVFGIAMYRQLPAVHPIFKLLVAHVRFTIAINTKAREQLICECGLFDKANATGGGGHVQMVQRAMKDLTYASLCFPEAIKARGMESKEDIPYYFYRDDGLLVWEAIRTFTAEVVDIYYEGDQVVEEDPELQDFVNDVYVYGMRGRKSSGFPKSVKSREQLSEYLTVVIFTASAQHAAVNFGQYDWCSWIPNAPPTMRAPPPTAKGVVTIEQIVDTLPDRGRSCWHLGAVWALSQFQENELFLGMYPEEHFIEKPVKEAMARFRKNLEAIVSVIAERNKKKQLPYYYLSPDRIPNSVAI
Summary of the method: (§1)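 Human 5-LO expressed in E. coli BL21 (pT3-5LO), affinity-purified and used at once. 0.5 µg enzyme in 1 ml PBS/EDTA with 1 mM ATP preincubated with compound 5–10 min at 4 °C, then warmed 30 s at 37 °C. Reaction started with 2 mM CaCl₂ and AA (routinely 20 µM), with or without 1 µM 13(S)-HpODE. Run 10 min at 37 °C, stopped with ice-cold methanol, products analysed by HPLC. Washout: 10-fold dilution (10 to 1 µM).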

[2] = tested on: A549; assay: Cytotoxicity against human A549 cells assessed as cell viability at 10 uM after 16 hrs by MTT assay; assay type: cell-based; conditions: a549, 5 h, in the assay text read “5 hrs” for “16 hrs”
Summary of the method: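 A549 cells plated at 4 × 10⁴ cells per well, incubated 16 h at 37 °C, 5% CO₂, then exposed to 10 µM compound or DMSO (≤0.3% final) for 5 h. MTT added for 4 h, formazan solubilized with SDS in 20 mM HCl, absorbance at 595 nm read relative to vehicle-treated cells.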

[3] = molecular target: T2, Prostaglandin G/H synthase 2 (Homo sapiens) (UniProt P35354); assay: Inhibition of human recombinant COX2 assessed as residual activity at 10 uM after 5 mins
T2 sequence (whole entry): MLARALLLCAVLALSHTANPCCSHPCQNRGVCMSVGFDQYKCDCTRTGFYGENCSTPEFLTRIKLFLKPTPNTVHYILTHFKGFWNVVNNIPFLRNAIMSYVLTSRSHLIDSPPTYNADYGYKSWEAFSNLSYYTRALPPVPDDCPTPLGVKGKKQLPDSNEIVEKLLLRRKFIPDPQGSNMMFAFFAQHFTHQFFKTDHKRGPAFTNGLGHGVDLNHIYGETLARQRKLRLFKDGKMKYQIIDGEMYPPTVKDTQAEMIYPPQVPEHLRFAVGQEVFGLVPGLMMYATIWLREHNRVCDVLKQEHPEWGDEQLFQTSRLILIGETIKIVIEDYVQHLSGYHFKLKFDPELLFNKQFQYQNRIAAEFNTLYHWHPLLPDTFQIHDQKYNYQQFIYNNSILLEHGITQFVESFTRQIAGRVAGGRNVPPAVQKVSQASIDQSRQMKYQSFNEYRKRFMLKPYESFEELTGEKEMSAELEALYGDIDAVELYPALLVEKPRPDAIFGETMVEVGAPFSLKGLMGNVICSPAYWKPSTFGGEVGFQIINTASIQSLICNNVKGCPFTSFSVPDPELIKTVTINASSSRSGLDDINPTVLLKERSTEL
Summary of the method: (§2)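 Ovine COX-1 (50 units) or human recombinant COX-2 (20 units) in 1 ml 100 mM Tris pH 8 with 5 mM glutathione, 5 µM haemoglobin and 100 µM EDTA. Preincubated with 10 µM compound 5 min at 4 °C, warmed 60 s at 37 °C. Started with AA (5 µM for COX-1, 2 µM for COX-2), run 5 min at 37 °C. 12-HHT extracted and analysed by HPLC. n = 3.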

[4] = molecular target: T1, Polyunsaturated fatty acid 5-lipoxygenase; assay: Inhibition of 5-lipoxygenase in A23187-stimulated human PMNL assessed as enzyme product formation preincubated 15 mins by RP-HPLC analysis in presence of exogenous arachidonic acid
Summary of the method: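 Freshly isolated human PMNL (5 × 10⁶/ml PGC buffer: PBS pH 7.4, 1 mg/ml glucose, 1 mM CaCl₂) preincubated with compound 15 min at 37 °C. Stimulated with 2.5 µM A23187 plus exogenous AA for 10 min at 37 °C. Stopped with methanol, PGB₁ added as internal standard, lipoxygenase products analysed by HPLC. Mean of n = 3–5.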

[5] = molecular target: T3, Prostaglandin G/H synthase 1 (Ovis aries) (UniProt P05979); assay: Inhibition of ovine COX1 assessed as residual activity at 10 uM after 5 mins; summary of the method: as §2
T3 sequence (whole entry): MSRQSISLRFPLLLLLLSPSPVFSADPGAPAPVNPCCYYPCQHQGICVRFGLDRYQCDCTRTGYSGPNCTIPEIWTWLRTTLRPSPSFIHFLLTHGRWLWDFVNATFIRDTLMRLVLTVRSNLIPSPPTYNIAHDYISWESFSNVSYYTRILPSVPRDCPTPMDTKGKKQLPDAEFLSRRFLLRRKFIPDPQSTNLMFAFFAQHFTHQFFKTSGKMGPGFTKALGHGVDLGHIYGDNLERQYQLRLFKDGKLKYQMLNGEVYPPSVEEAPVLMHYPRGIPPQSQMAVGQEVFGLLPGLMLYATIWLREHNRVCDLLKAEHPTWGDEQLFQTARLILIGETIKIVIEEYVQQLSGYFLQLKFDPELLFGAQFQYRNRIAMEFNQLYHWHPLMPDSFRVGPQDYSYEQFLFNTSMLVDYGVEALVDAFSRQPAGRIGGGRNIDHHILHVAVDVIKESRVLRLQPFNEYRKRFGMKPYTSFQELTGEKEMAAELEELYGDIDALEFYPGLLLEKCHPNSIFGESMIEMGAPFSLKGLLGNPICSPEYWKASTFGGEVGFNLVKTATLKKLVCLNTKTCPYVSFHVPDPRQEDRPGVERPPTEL

[6] = molecular target: T4, Prostaglandin E synthase (Homo sapiens, UniProt O14684); assay: Inhibition of mPGES-1 in human IL-1beta-stimulated A549 cell microsomes assessed as reduction of PGE2 formation from PGH2 after 15 mins; design: species or system Microsome
T4 sequence (O14684 whole entry): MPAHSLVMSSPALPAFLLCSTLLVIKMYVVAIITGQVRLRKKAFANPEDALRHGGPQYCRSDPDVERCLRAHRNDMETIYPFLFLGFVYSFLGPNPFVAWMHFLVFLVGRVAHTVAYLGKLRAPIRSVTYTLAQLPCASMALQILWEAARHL
Summary of the method: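 Microsomes from A549 cells stimulated 72 h with IL-1β (1 ng/ml), diluted to 50 µg/ml in 0.1 M potassium phosphate pH 7.4 with 2.5 mM glutathione. Preincubated with compound (1% DMSO final) 15 min at 4 °C. Reaction started with 20 µM PGH₂, run 1 min at 4 °C, stopped with FeCl₂/citric acid containing 11β-PGE₂; PGE₂ quantified. Mean of n = 3–5.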

[7] = molecular target: T5, Polyunsaturated fatty acid 5-lipoxygenase (Homo sapiens) (UniProt P09917); assay: Inhibition of human recombinant 5-lipoxygenase expressed in Escherichia coli BL21 assessed as enzyme product formation using arachidonic acid as substrate at 1 uM after 10 mins by RP-HPLC analysis; summary of the method: as §1
T5 sequence (whole entry): T1 sequence (P09917 whole entry)

IC50 [1] [µM]	inhibition [3]	IC50 [4] [µM]	inhibition [5]	IC50 [6] [µM]	inhibition [7]	Structure (SMILES)	Activity [2]
4.5	inactive	1.4	inactive	2.2		CCCCC(Sc1ccc(OCCCOc2cccc3c2CCCC3)cc1)C(=O)O (configuration not stated)	Non-toxic
					inactive	CC(C)c1ccc2c(c1)c(SC(C)(C)C)c(CC(C)(C)C(=O)O)n2Cc1ccc(Cl)cc1	
